The record followed here is ChEMBL document CHEMBL5614410, “Design, Synthesis, and Evaluation of p53Y220C Acetylation Targeting Chimeras (AceTACs)” (J Med Chem, 2024).

One data set has as its system U2OS. Nature of the data set: Cytotoxicity against human U2OS cells harboring wild type p53 assessed as inhibition of cell growth incubated for 72 hrs by WST-8 assay. It counts as toxicity, cell-based. An outline of the steps: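 U2OS (WT p53) or normal prostate PNT2 cells were treated for 72 h at the indicated concentrations. Viability is mean ± SD of technical triplicates from two biological experiments.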

Data set [1] has as its target CREB-binding protein/Histone acetyltransferase p300/Cellular tumor antigen p53 (Homo sapiens, UniProt P04637+Q09472+Q92793, Y220C). Briefly: (§1) AceTAC activity at FLAG-tagged p53Y220C mutant (unknown origin) expressed in human NCI-H1299 cells expressing p300/CBP assessed as increase in p53 acetylation at lysine 382 residue incubated for 24 hrs by western blot analysis. It counts as cell-based. Put shortly: (§2)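 NCI-H1299 (p53Y220C) cells were treated at 0.1–10 μM (0.1, 0.3, 1, 3 or 10 μM) for 24 h. Lysates were Western blotted for p53 and p53K382ac, with vinculin as loading control. p53K382ac was normalised to total p53Y220C and quantified from two or three independent experiments.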

Data set [2] relates to CREB-binding protein/Histone acetyltransferase p300/Cellular tumor antigen p53 (Homo sapiens), P04637+Q09472+Q92793 [Y220C]. Described as §1. The class given is cell-based. Put shortly:
as §2

For data set [3] the test system is unchanged. Briefly: Induction of interaction between FLAG-tagged p53Y220C mutant (unknown origin) and p300/CBP expressed in human NCI-H1299 cells at 10 uM pretreated for 2 hrs with p300/CBP bromodomain binder, 4-(2-(5-(3,5-dimethylisoxazol-4-yl)-2-(3-fluoro-4-methoxyphenethyl)-1H-benzo[d]imidazol-1-yl)ethyl)morpholine followed by incubation with compound for 18 hrs by co-immunoprecipitation analysis. It counts as cell-based. An outline of the steps:
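NCI-H1299 (p53Y220C) cells were pretreated for 2 h with a 10 μM p53Y220C binder or a 10 μM p300 binder, then given compound at 3 μM for 18 h. p53-FLAG pull-down was followed by Western blot analysis.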

Data set [4] relates to NCI-H1299. Nature of the data set: Antiproliferative activity against human NCI-H1299 cells expressing p53Y220C mutant assessed as reduction in cell viability incubated for 3 days by WST-8 assay. It counts as functional. Put shortly:
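NCI-H1299 p53Y220C cells were exposed to compound over a concentration range for 72 h, in some runs after 72 h of control or p300 siRNA, before the viability read-out. Values are mean ± SD of three independent experiments.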

A further data set relates to BXPC-3. Nature of the data set: Antiproliferative activity against human BXPC-3 cells harboring p53Y220C mutant assessed as inhibition of cell growth incubated for 72 hrs by WST-8 assay. It counts as functional. Put shortly:
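BxPC3 or NUGC-3 cells were treated with DMSO or compound over a concentration range for 72 h before the viability read-out. Values are mean ± SD of technical triplicates from three biological experiments.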
Background: Tetrazolium assays rely on reduction of a dye to a coloured formazan, in cell work by metabolically active cells.

For data set [5], the system named is CREB-binding protein/Histone acetyltransferase p300/Cellular tumor antigen p53 (Homo sapiens), P04637+Q09472+Q92793 [Y220C]. Briefly: AceTAC activity at p53Y220C mutant in human BXPC-3 cells expressing p300/CBP assessed as increase in p53 acetylation at lysine 382 residue incubated for 24 hrs by western blot analysis. The class given is cell-based. The following applies: dose 1-10 µM. Put shortly:
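BxPC3 or NUGC-3 cells, which express p53Y220C endogenously, were treated with DMSO or compound at 1, 3 or 10 μM for 24 h. Lysates were Western blotted for p53 and p53K382ac, with vinculin as loading control. Representative of two independent experiments.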

Data set [6] shares this test system. Nature of the data set: AceTAC activity at FLAG-tagged p53Y220C mutant (unknown origin) expressed in human NCI-H1299 cells expressing p300/CBP assessed as increase in p53 acetylation at lysine 382 residue at 10 uM pretreated for 2 hrs with p53Y220C mutant binder, PK9328 followed by incubation with compound for 18 hrs by western blot analysis. It counts as cell-based. (In general: A western blot detects proteins with antibodies after separation by electrophoresis.)

For data set [7], the system named is NCI-H1299. Nature of the data set: Antiproliferative activity against human NCI-H1299 cells expressing p53Y220C mutant and transfected with p300 siRNA assessed as reduction in cell viability at 0.47 to 15 uM incubated for 3 days by WST-8 assay. The class given is functional, cell-based. The following applies: dose 0.47-15 µM, time 3.0 day. An outline of the steps: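 NCI-H1299 p53Y220C cells were first transfected with p300 siRNA for 72 h, then exposed to compound across the concentration series for 72 h. Viability is mean ± SD from three independent experiments.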

Data set [8] deals with CREB-binding protein/Histone acetyltransferase p300/Cellular tumor antigen p53 (Homo sapiens), P04637+Q09472+Q92793 [Y220C]. Nature of the data set: AceTAC activity at FLAG-tagged p53Y220C mutant (unknown origin) expressed in human NCI-H1299 cells expressing p300/CBP assessed as stabilization of protein by measuring increase in aggregation temperature at 100 uM incubated for 1 hr at 32 to 50 degC by CETSA analysis. The class given is cell-based. Put shortly:
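For CETSA, NCI-H1299 (p53Y220C) stable cells were treated with DMSO or 100 μM compound for 1 h, then heated at 32 to 50 °C. Soluble p53 was detected by Western blot. Representative of at least two independent experiments.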

Data set [9] has the same test system. Briefly: AceTAC activity at FLAG-tagged p53Y220C mutant (unknown origin) expressed in human NCI-H1299 cells expressing p300/CBP and transfected with p300 siRNA assessed as increase in p53 acetylation at lysine 382 residue at 1 to 10 uM incubated for 24 hrs by western blot analysis. It counts as cell-based. The following applies: dose 1-10 µM. An outline of the steps: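 NCI-H1299 cells stably expressing p53Y220C were given control or p300 siRNA, then treated at 0, 1 or 10 μM for 24 h. Lysates were Western blotted for p53 and p53K382ac. The acetylation level was normalised to vinculin and quantified from two independent experiments.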

The subject of data set [10] is NCI-H1299. Nature of the data set: Antiproliferative activity against p53-null human NCI-H1299 cells assessed as reduction in cell viability at 0.47 to 15 uM incubated for 3 days by WST-8 assay. The following applies: dose 0.47-15 µM, time 3.0 day. It counts as functional, cell-based. Put shortly:
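p53-null NCI-H1299 cells were exposed to compound across the concentration series for 72 h before the viability read-out. Data are mean ± SD from three independent experiments.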

As a reminder, the GI50 is the concentration giving 50% growth inhibition. A word on the EC50: it is the concentration needed to bring the measured effect to its halfway point. What is called ΔTm is the change in melting temperature against a reference sample.

Calls of active or inactive are those of the source. The rule behind the calls is not given here.

For `CCn1c2ccc(CNCCOCCOCCOCCC(=O)NCCOc3ccc(CCc4nc5cc(-c6c(C)noc6C)ccc5n4CCN4CCOCC4)cc3F)cc2c2ccc(-c3cc(C)cs3)cc21`, the GI50 was greater than 10000 nM in the data set with U2OS; 3000 nM with NCI-H1299 [4] (NCI-H1299, 72 h, time 3 day); 2160 nM in the data set on BXPC-3. In addition, the EC50 in [1] turned out to be 1520 nM. Moreover, the Activity entry (in data set [2]; in the data set with NCI-H1299 [4] (time 3.0 day); in data set [5]) was “Dose-Dependent Effect” each time. In addition, the result (in data set [3]; in data set [6]; in the data set with NCI-H1299 [7]; in [9]; in the data set with NCI-H1299 [10]) was inactive. For the same compound, the ΔTm in data set [8] amounted to 4.3 °C.
